Data from publication PMC3717983 (Journal of medicinal chemistry, 2013).
Where “and” joins values, the source holds several entries; their conditions need not be identical. Identical values can stand only once. Like-named read-outs stand apart in the source and are kept apart here. Marks after values point to notes of the source that are not given here. Blank lines part the entries; values can stand above or below the compound they belong to.

Tests used:
[1] = target: T1, human α-thrombin (Homo sapiens, UniProt P00734); assay type: biochemical; details: for HS (Hill slope) / logIC50: pH 7.4, 25 °C, Spectrozyme TH; for fold decrease in potency from 9a: ratio of IC50s
[2] = target: K169A thrombin (Homo sapiens, UniProt P00734, K537A); assay: Inhibition of recombinant thrombin, S2238 hydrolysis assay; assay type: biochemical; details: overnight 25 °C
Summary of the method: (§1)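 Recombinant wild-type and Ala-mutant thrombins were made in […] form by PCR mutagenesis, expressed in BHK cells, HPC4 immunoaffinity-purified and activated. Active-site concentration came from amidolytic assay and antithrombin titration. Enzyme (1.5–7.5 nM final) was incubated with test compound overnight at 25 °C in pH 7.4 Tris buffer. S2238 was added and initial rate read at 405 nm. At least 9–10 concentrations were fitted by logistic equation for apparent IC50, HS, Y0 and YM. Mutant IC50 is expressed relative to recombinant wild type.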

[3] = target: K240A thrombin (Homo sapiens, UniProt P00734, K615A); assay: as above; assay type: biochemical; details: overnight 25 °C
Summary of the method: as §1

[4] = target: R175A thrombin (Homo sapiens, UniProt P00734, R543A); assay: as above; assay type: biochemical; details: overnight 25 °C
Summary of the method: as §1

[5] = target: T1, human α-thrombin; assay: Thrombin inhibition by 9a in presence of exosite 1 or exosite 2 ligands; assay type: biochemical
[6] = target: R97A thrombin (Homo sapiens, UniProt P00734, R456A); assay: Inhibition of recombinant thrombin, S2238 hydrolysis assay; assay type: biochemical; details: overnight 25 °C
Summary of the method: as §1

[7] = target: R165A thrombin (Homo sapiens, UniProt P00734, R533A); assay: as above; assay type: biochemical; details: overnight 25 °C
Summary of the method: as §1

[8] = target: R233A thrombin (Homo sapiens, UniProt P00734, R608A); assay: as above; assay type: biochemical
Summary of the method: as §1

[9] = target: R93A thrombin (Homo sapiens, UniProt P00734, R452A); assay: as above; assay type: biochemical; details: overnight 25 °C
Summary of the method: as §1

[10] = target: K236A thrombin (Homo sapiens, UniProt P00734, K611A); assay: as above; assay type: biochemical; details: overnight 25 °C
Summary of the method: as §1

[11] = target: R101A thrombin (Homo sapiens, UniProt P00734, R461A); assay: as above; assay type: biochemical; details: overnight 25 °C
Summary of the method: as §1

[12] = target: K235A thrombin (Homo sapiens, UniProt P00734, K610A); assay: as above; assay type: biochemical; details: overnight 25 °C
Summary of the method: as §1

[13] = target: T1, human α-thrombin; assay type: biochemical
Summary of the method: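 Human α-thrombin (5 nM) was preincubated with fixed test compound concentrations (0–9.90 μM), either overnight at 25 °C or 2 h at 37 °C, in 20 mM Tris-HCl pH 7.4 with 100 mM NaCl, 2.5 mM CaCl2 and 0.1% PEG8000. Initial rates of Spectrozyme TH hydrolysis (2–80 μM) were read at 405 nm, at under 10% substrate consumption. Standard Michaelis-Menten fit gave KM and VMAX.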

[14] = target: R126A thrombin (Homo sapiens, UniProt P00734, R486A); assay: Inhibition of recombinant thrombin, S2238 hydrolysis assay; assay type: biochemical; details: overnight 25 °C
Summary of the method: as §1

[15] = test system: human plasma; assay: Human plasma clotting assay, activated partial thromboplastin time; assay type: biochemical
Summary of the method: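 APTT on a fibrometer using a one-stage recalcification assay. Citrated human plasma, test compound or vehicle, and pre-warmed 0.2% ellagic acid were mixed and incubated 4 min. Clotting was started with 25 mM CaCl2 at 37 °C and clotting time recorded. Run in duplicate. A quadratic trend line gave the concentration that doubles APTT.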

[16] = target: R173A thrombin (Homo sapiens, UniProt P00734, R541A); assay: Inhibition of recombinant thrombin, S2238 hydrolysis assay; assay type: biochemical; details: overnight 25 °C
Summary of the method: as §1

[17] = target: recombinant wild-type thrombin (rWT) (Homo sapiens, UniProt P00734); assay: as above; assay type: biochemical; details: overnight 25 °C
Summary of the method: as §1

[18] = test system: human plasma; assay: Human plasma clotting assay, prothrombin time; assay type: biochemical; details: citrated human plasma
Summary of the method: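 PT on a fibrometer using a one-stage recalcification assay. Test compound or vehicle was mixed with citrated human plasma and incubated 30 s at 37 °C. Pre-warmed reconstituted thromboplastin was then added and clotting time recorded. Run in duplicate. A quadratic trend line gave the concentration that doubles PT.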

[19] = Water solubility; assay type: physicochemical; details: devoid of any sulfate group
[20] = target: thrombin (Homo sapiens, UniProt P00734); assay: Sequential inhibition of thrombin by 9a and PPACK; assay type: biochemical; details: PPACK added following inhibition by 9a (Figure S10)
[21] = Heparin (UFH) 4.2 μM, overnight 25 °C
[22] = Heparin (UFH) 25.0 μM, overnight 25 °C
[23] = Heparin (UFH) 42.6 μM, overnight 25 °C
[24] = Hirugen peptide (HirP) 5 nM, overnight 25 °C
[25] = Hirugen peptide (HirP) 15 nM, overnight 25 °C
[26] = Octasaccharide H8 1.0 μM, overnight 25 °C
[27] = Octasaccharide H8 3.0 μM, overnight 25 °C
[28] = Octasaccharide H8 10 μM, overnight 25 °C
[29] = Octasaccharide H8 20 μM, overnight 25 °C
[30] = γ′-Fibrinogen peptide (FibP) 0.2 μM, overnight 25 °C
[31] = γ′-Fibrinogen peptide (FibP) 0.65 μM, overnight 25 °C
[32] = γ′-Fibrinogen peptide (FibP) 2.0 μM, overnight 25 °C
[33] = γ′-Fibrinogen peptide (FibP) 6.5 μM, overnight 25 °C
[34] = [9a] 0.63 μM, 2 hr incubation at 37°C
[35] = [9a] 0.63 μM, overnight incubation at 25°C
[36] = [9a] 1.53 μM, 2 hr incubation at 37°C
[37] = [9a] 1.80 μM, overnight incubation at 25°C
[38] = [9a] 3.60 μM, 2 hr incubation at 37°C
[39] = [9a] 3.60 μM, overnight incubation at 25°C
[40] = [9a] 9.90 μM, 2 hr incubation at 37°C

SMILES: C=CCOC(=O)c1c(C)oc2cc(OC)c(OCc3oc4cc(OC)c(OCc5oc6cc(OC)c(OS(=O)(=O)[O-])cc6c5C(=O)OCC)cc4c3C(=O)OCC)cc12.[Na+] [compound 13]
HS (Hill slope) [1]: 3.5 ± 1.2
logIC50 [1]: −4.51 ± 0.06
fold decrease in potency from 9a [1]: 46 fold

SMILES: CCOC(=O)c1c(C)oc2cc(OC)c(OCc3oc4cc(OC)c(OCc5oc6cc(OS(=O)(=O)[O-])c(OC)cc6c5C(=O)OCC)cc4c3C(=O)OCC)cc12.[Na+] [compound 23]
HS (Hill slope) [1]: 1.2 ± 0.3
logIC50 [1]: −3.81 ± 0.13

SMILES: CCOC(=O)c1c(COc2cc3c(C(=O)O)c(C)oc3cc2OC)oc2cc(OC)c(OCc3oc4cc(OC)c(OS(=O)(=O)[O-])cc4c3C(=O)OCC)cc12.[Na+] [compound 14]
fold reduction in potency from 13 ([1]; allyl ester to carboxylic acid): 2 fold
HS (Hill slope) [1]: 1.0 ^c
logIC50 [1]: −4.18 ± 0.17

SMILES: CCOC(=O)c1c(COc2cc3c(C(=O)OCC)c(COc4cc5c(C(=O)O)c(C)oc5cc4OC)oc3cc2OC)oc2cc(OC)c(O)cc12 [compound 12]
water solubility [19]: fairly good water solubility

SMILES: N=C(N)NCCC[C@H](NC(=O)[C@@H]1CCCN1C(=O)[C@H](N)Cc1ccccc1)C(=O)CCl [PPACK, D-Phe-Pro-Arg-chloromethylketone]
thrombin activity after sequential inhibition [20]: totally inactive

SMILES: CCOC(=O)c1c(C)oc2cc(OC)c(OCc3oc4cc(OC)c(OCc5oc6cc(OC)c(OCc7oc8cc(OC)c(OS(=O)(=O)[O-])cc8c7C(=O)OCC)cc6c5C(=O)OCC)cc4c3C(=O)OCC)cc12.[Na+] [compound 17]
HS (Hill slope) [1]: 1.0 ^c
logIC50 [1]: −3.80 ± 0.15
fold decrease in potency from 9a [1]: ~236 fold and 225 fold

Further lines, with some results ahead:

HS (Hill slope) [1]: 2.3 ± 1.2
logIC50 [1]: −5.23 ± 0.11
fold decrease in potency from 9a [1]: 8.6 fold
SMILES: CCOC(=O)c1c(C)oc2cc(OC)c(OCc3oc4cc(OC)c(OCc5oc6cc(OCC)c(OS(=O)(=O)[O-])cc6c5C(=O)OCC)cc4c3C(=O)OCC)cc12.[Na+] [9f]

HS [2]: 2.1 ± 0.2
ΔY [2]: 59 ± 3%
HS [3]: 2.3 ± 0.4
ΔY [3]: 49 ± 3%
ΔY [4]: 37 ± 3%
logIC50 ([5]; 0 μM competitor): −6.17 ± 0.03
ΔY ([5]; 0 μM competitor): 79 ± 9%
HS [5, 21]: 2.2 ± 0.4
ΔY [5, 21]: 71 ± 7%
HS ([5]; Heparin (UFH) 12.8 μM, overnight 25 °C): 1.8 ± 0.2
HS [5, 22]: 1.7 ± 0.2
ΔY [5, 22]: 81 ± 10%
HS [5, 23]: 1.2 ± 0.2
ΔY [5, 23]: ~90 ^c %
ΔY ([5]; Hirugen peptide (HirP) 3 nM, overnight 25 °C): 44 ± 2%
HS [5, 24]: 2.4 ± 0.3
ΔY [5, 24]: 46 ± 2%
HS [5, 25]: 3.0 ± 0.7
ΔY [5, 25]: 43 ± 1%
HS [5, 26]: 2.3 ± 0.3
ΔY [5, 26]: 58 ± 3%
HS [5, 27]: 2.6 ± 0.6
ΔY [5, 27]: 54 ± 4%
HS [5, 28]: 2.8 ± 0.4
ΔY [5, 28]: 50 ± 2%
HS [5, 29]: 2.6 ± 0.5
ΔY [5, 29]: 49 ± 2%
HS [5, 30]: 2.4 ± 0.3
ΔY [5, 30]: 73 ± 8%
HS [5, 31]: 2.1 ± 0.3
ΔY [5, 31]: 71 ± 8%
HS [5, 32]: 3.3 ± 0.6
ΔY [5, 32]: 67 ± 4%
HS [5, 33]: 2.1 ± 0.6
ΔY [5, 33]: 65 ± 7%
HS [6]: 2.6 ± 0.5
ΔY [6]: 47 ± 3%
HS [7]: 1.1 ± 0.3
ΔY [7]: 61 ± 8%
fold loss in potency (defect) vs recombinant wild-type ([8]; Arg233Ala thrombin): ~ 3 fold
ΔY ([8]; R233A, overnight 25 °C): 44 ± 2%
HS [9]: 1.8 ± 0.3
ΔY [9]: 66 ± 6%
HS [10]: 3.0 ± 0.3
ΔY [10]: 52 ± 1%
HS [11]: 2.1 ± 0.6
ΔY [11]: 55 ± 6%
ΔY [12]: 50 ± 1%
reduction in KM and VMAX ([13]; 25 °C): 0.86–1.2 fold per μM
reduction in KM and VMAX ([13]; 37 °C): 0.4–0.6 fold per μM
Km ([13]; [9a] 0.36 μM, overnight incubation at 25°C): 11.1 ± 2.5 µM
Km [13, 34]: 6.7 ± 2.3 µM
VMAX [13, 34]: 72 ± 8 mAU/min
Km [13, 35]: 7.7 ± 1.3 µM
VMAX [13, 35]: 69 ± 3 mAU/min
Km [13, 36]: 2.2 ± 0.8 µM
VMAX [13, 36]: 30 ± 2 mAU/min
Km [13, 37]: 3.2 ± 0.5 µM
VMAX [13, 37]: 35 ± 1 mAU/min
Km [13, 38]: 2.7 ± 0.6 µM
VMAX [13, 38]: 25 ± 1 mAU/min
Km [13, 39]: 3.1 ± 0.6 µM
VMAX [13, 39]: 19 ± 1 mAU/min
Km [13, 40]: 1.9 ± 0.6 µM
VMAX [13, 40]: 15 ± 0.8 mAU/min
mechanism of thrombin inhibition ([13]; both incubation conditions): primarily uncompetitive
logIC50 [1]: −6.17 ± 0.03
HS [14]: 1.8 ± 0.5
ΔY [14]: 65 ± 11%
HS [16]: 2.4 ± 0.7
ΔY [16]: 62 ± 8%
HS [17]: 3.4 ± 0.5 ^b
ΔY [17]: 49 ± 2%
SMILES: CCOC(=O)c1c(C)oc2cc(OC)c(OCc3oc4cc(OC)c(OCc5oc6cc(OC)c(OS(=O)(=O)[O-])cc6c5C(=O)OCC)cc4c3C(=O)OCC)cc12.[Na+] [9a]
times less potent in plasma anticoagulation than sulfated LMWLs ([15]; LMWLs from ref 15): 10 times
concentration required for a 2-fold increase in APTT ([15]; citrated human plasma): 139 µM
concentration required for a 2-fold increase in PT [18]: 568 µM

HS (Hill slope) [1]: 2.1 ± 0.5
logIC50 [1]: −3.78 ± 0.07
SMILES: CCOC(=O)c1c(C)oc2cc(OC)c(OCc3oc4cc(OC)c(OCc5oc6cc(OC)c(OS(=O)(=O)[O-])cc6c5C(=O)OC(C)(C)C)cc4c3C(=O)OCC)cc12.[Na+] [9c]

fold decrease in potency from 9a [1]: > 500 fold
SMILES: CCOC(=O)c1c(C)oc2cc(OC)c(OCc3oc4cc(OC)c(OCc5oc6cc(OC)c(OS(=O)(=O)[O-])cc6c5C(=O)OCCOC)cc4c3C(=O)OCC)cc12.[Na+] [9d]

logIC50 [1]: ~ −4.0 ^d
fold decrease in potency from 9a [1]: 148 fold
SMILES: CCOC(=O)c1c(C)oc2cc(OC)c(OCc3oc4cc(OC)c(OCc5oc6cc(OC(C)C)c(OS(=O)(=O)[O-])cc6c5C(=O)OCC)cc4c3C(=O)OCC)cc12.[Na+] [9g]

HS (Hill slope) [1]: 1.0 ^c
logIC50 [1]: −5.69 ± 0.13
SMILES: CCOC(=O)c1c(C)oc2cc(OC)c(OCc3oc4cc(OC)c(OCc5oc6cc(OC)c(OS(=O)(=O)[O-])cc6c5C(=O)OC)cc4c3C(=O)OCC)cc12.[Na+] [9b]
